Screening data as filed in PubChem BioAssay.
PTEN del growth – growth suppressors of cells with PTEN tumor suppressor deletion. HCT116 PTEN-null viability, CellTiter-Glo, 60 h; stronger effect = lower value. viability, % at 10 µM. 140,000 compounds, 1.2% hits. AID 827;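 active = viability at or below a set limit, 4 SD under the median of all tested compounds, cut at about 3.7% in these data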;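 also: PTEN knockout HCT116 line with beta catenin targeted HCT116 as companion control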
HUVEC prolif 384 – blocks proliferation of human endothelial cells; HUVEC proliferation, CellTiter-Glo luminescence, 72 h; stronger effect = lower value; viability, % at 10 µM (by protocol); 86,000 compounds, 1.1% hits;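 active = viability at or below 30%; inactive = viability above 30%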;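 also: 100% = median luminescence of DMSO-only cell control wells on each plate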
HCT116 bCat-KO – beta-catenin-lacking colon tumor cell growth suppression | HCT116 beta-catenin knockout viability, CellTiter-Glo, 60 h; stronger effect = lower value | 140,000 compounds, 1.5% hits | AID 818 | viability, % at 10 µM;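 active = viability at or under a set limit, the compound median less 4 SD, cut at about 6% in these data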;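 also: 0% = Hyamine 1622 control at 20 µM and 100% = untreated cell control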
H69AR inhibit – growth inhibitors of human H69AR lung tumor cells | H69AR lung tumor viability, ATP luminescence, 72 h; stronger effect = lower value | viability, % at 10 µM | 85,000 compounds, 6% hits;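 active = viability at or below 40%; inactive = viability above 40%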;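 also: multidrug resistant small cell line overexpressing MRP-1 efflux transporter; 100% = mean luminescence of untreated control wells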
Fibroblast inh – blocks proliferation of human lung fibroblasts. LL 47 human lung fibroblast viability, ATP luminescence; stronger effect = lower value. AID 719. 85,000 compounds, 1.1% hits. viability, % at 10 µM;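 active = viability at or below 50% in the single dose screen; inactive = viability above 50%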;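 also: compound exposure lasted 72 h before the ATP readout; 100% = median luminescence of untreated cell-only wells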
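Times – overnight cell rest, 72 h compound treatment at 37 °C · Test system – human lung fibroblast line LL 47, low passage · Amount – 1,150 cells in each well · Controls – cell-only wells, no compound · Doses – 0.1% DMSO in all compound wells · Measured by – CellTiter-Glo luminescence · Buffer or medium – IMEM plus 15% FBS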
An asterisk follows results filed as active; · = no result shown. Many of the other results were omitted from the sample, so hits are more common in it than they were.

SMILES	PTEN del growth	HUVEC prolif 384	HCT116 bCat-KO	H69AR inhibit	Fibroblast inh
CCN(CC)CCNC(=O)c1nn(-c2ccc(C)cc2)c(=O)c2c1c1ccccc1n2C	6	20*	7	64	54
COc1ccccc1C(=O)NCC(=O)N/N=C/c1cc(Br)ccc1OCc1ccccc1	64	·	67	·	·
Cc1ccc(C23CC4CC(CC(NC(=O)N5CCN(C)CC5)(C4)C2)C3)cc1	1.6*	72	1.5*	83	85
N#Cc1ccccc1Cn1c(=O)n(CCCC(=O)NCc2ccc3c(c2)OCO3)c(=O)c2ccccc21	73	59	64	40*	69
COCCCn1[nH]c2c3c(ccc2c1=O)C(=O)c1ccccc1C3=O	28	6.8*	28	86	87
CCCOC(=O)c1ccc(Oc2cn[nH]c2-c2ccc(OC)cc2O)cc1	47	8.5*	47	42	80
COc1ccc(/C=N/NC(=O)c2nc(Cl)c(Cl)c(N)c2Cl)cc1COc1ccccc1F	20	·	13	·	·
Cn1cc(C(=O)c2ccc(Cl)cc2Cl)cc1C(=O)N/N=C(\N)COc1ccccc1	18	86	17	33*	82
NC(=O)SCC(=O)Nc1ccc(Cl)c(Cl)c1	1.4*	65	1.1*	11*	95
FC(F)(F)c1ccc(N2CCN(c3ncnc4c3nnn4Cc3ccccc3)CC2)nc1	96	57	85	40*	95
COc1ccc(C(=O)N2c3ccccc3C=CC2C#N)cc1 (centres undefined)	38	·	28	·	·
CCOC(=O)c1sc(NC(=O)CSc2nc3c(cc2C#N)CCCCCC3)c(C#N)c1C	16	30	22	·	77
O=C(O)C1CCCCC1C(=O)Nc1cccc2ccccc12 (centres undefined)	94	92	91	83	108
COc1ccc(OC)c2c(C)cc(C)nc12	90	·	88	·	·
CC1=C(C(=O)Nc2ccccc2)C(c2ccc(C)o2)n2c(s/c(=C\c3ccco3)c2=O)=N1 (centres undefined)	84	69	89	3.5*	82
Brc1ccccc1-c1nnc(COc2cccc3cccnc23)o1	68	108	58	32*	100
Nc1cccnc1Sc1cc(Cl)c(Cl)cc1Cl	83	·	89	·	·
CCOC(=O)c1c(C)[nH]c(C(=O)OCC(=O)Nc2ccc(OC)c(Cl)c2)c1C	95	·	90	·	·
Cc1cc(C(=O)c2ccc(C(C)(C)C)cc2)c(NC(=O)CCl)s1	1.3*	·	1.1*	·	·
CCOC(=O)c1cnc(SCc2nc(N)nc(Nc3ccccc3)n2)nc1N	37	106	46	32*	97
c1ccc2c(c1)oc1c(NCCCn3ccnc3)ncnc12	100	86	99	87	106
COc1ccc(C(C(=O)OC(C)CN(C)C)c2ccccc2)cc1 (centres undefined)	101	·	86	·	·
COc1ccc(CNCCC(c2ccc(F)cc2)c2ccc(OC)cc2)cc1 (centres undefined)	9	·	1.9*	·	·
CCc1nc(SCc2nc3ccccc3[nH]2)c2oc3ccccc3c2n1	48	79	69	40*	90
COc1cc(NC(=O)c2ccc3c(c2)OCO3)ccc1NC(=O)c1ccco1	97	102	95	98	100
SMILES	PTEN del growth	HUVEC prolif 384	HCT116 bCat-KO	H69AR inhibit	Fibroblast inh
CCOc1ccc(C/C(N)=N/n2cnnc2)cc1	92	95	90	94	90
CC(C)(C)C(C(Oc1ccc(Cl)cc1)n1cncn1)n1nnnc1C(c1cccc(Cl)c1)N1CCCCC1 (centres undefined)	15	55	5.7*	12*	96
CCOC(=O)c1c(C)[nH]c(C(=O)CN2C(=O)NC(CC)(c3ccccc3)C2=O)c1C (centres undefined)	62	100	75	37*	94
CCN(CC)c1ccc(/C=N/Nc2nc3ccccc3[nH]2)c(O)c1	7	·	3.5*	·	·
O=C(NCc1ccco1)C1CCCN(S(=O)(=O)c2ccc(Cl)cc2)C1 (centres undefined)	99	·	85	·	·
CN(C)c1cc(-c2ccccc2)nc(N)n1	48	72	55	40*	92
O=C(O)CSC1=NC(=Nc2ccc(Cl)cc2)C2(CCCCC2)N1c1cccc(C(=O)O)c1	92	·	88	·	·
O=C(CC(SCCO)c1ccc2c(c1)OCO2)c1ccco1 (centres undefined)	95	85	107	16*	87
Cc1ccc(C2C(C#N)=C(N)Oc3c2sc2ccccc32)o1 (centres undefined)	72	41	69	13*	58
CC(C)C(=O)Nc1ccc(C(=O)NCc2cccnc2)cc1	98	102	99	36*	100
COc1ccc(/C=C(\C#N)C(=O)OCC(=O)NCc2ccc(Cl)cc2)cc1	101	·	105	·	·
CC(=O)OCCSc1c(-c2ccccc2)c2cc(Cl)ccc2[nH]c1=O	78	·	80	·	·
O=C(OC(C(=O)NC1CCCC1)c1ccccn1)c1cccs1 (centres undefined)	93	95	84	91	106
COc1ccccc1/C=C/C(=O)c1ccc(NC(C)=O)cc1	17	·	15	·	·
N#C/C(=C\c1ccc(N2CCOCC2)o1)c1ccccc1	65	·	57	·	·
Cn1cc(Cl)c(C(=O)OCC(=O)Nc2nc(-c3ccc(Br)cc3)cs2)n1	104	72	107	84	99
O=S(=O)(c1ccccc1)N(CC(O)Cn1c2ccccc2c2ccccc21)c1ccccc1 (centres undefined)	17	·	16	·	·
COC(=O)c1[nH]c2cc(C)ccc2c1NC(=O)CN1CCN(C(=O)c2ccco2)CC1	90	84	86	62	87
CC(C)C[C@@H]1NC(=O)[C@H](CO)NC(=O)c2cc([N+](=O)[O-])cc(I)c2OCC[C@@H](C(N)=O)NC1=O	100	·	97	·	·
CCc1nc(Nc2ccc3c(c2)OCCO3)c2oc3ccccc3c2n1	60	40	68	38*	89
CC1CCN(S(=O)(=O)c2ccc(NC(=O)Cn3nnc(-c4ccccc4)n3)cc2)CC1	83	30	94	19*	29*
CN(CC(=O)Nc1nc2ccccc2s1)S(=O)(=O)c1ccc(Br)cc1	62	84	83	95	91
NC(N)=N/N=C/c1ccc(OCc2ccc(Cl)cc2)cc1	1.5*	·	1.5*	·	·
COc1ccc(-n2nc(C(=O)Nc3ccc4c(c3)OCO4)c3ccccc3c2=O)c(OC)c1	20	72	11	7.0*	94
COc1ccc(OC)c(N=c2ssnc2Cl)c1	94	·	97	·	·
SMILES	PTEN del growth	HUVEC prolif 384	HCT116 bCat-KO	H69AR inhibit	Fibroblast inh
CCCCNCC(=O)Nc1ccc(NC(=O)CNCCCC)cc1	86	83	88	88	92
CCOC(=O)C1=C(C)NC(=O)NC1c1cccc(OC)c1OCc1ccccc1Cl (centres undefined)	27	73	45	92	87
Cc1ccc(Cn2c(=O)n(CCC(=O)NCc3ccc4c(c3)OCO4)c(=O)c3ccccc32)cc1	91	95	93	99	102
Cc1csc(NC(=O)Nc2ccc(Cl)cc2)n1	91	92	85	100	95
O=C(CC12CC3CC(CC(C3)C1)C2)N1CCN(S(=O)(=O)c2cccs2)CC1	90	·	91	·	·
Cn1c(=O)c2cc(S(=O)(=O)N3CCN(c4cccc(C(F)(F)F)c4)CC3)ccc2n(C)c1=O	58	68	68	25*	58
COc1ccc(-c2cc(-c3ccccc3)c(C#N)c(S(C)(=O)=O)n2)cc1	0.9*	26*	1.1*	3.6*	71
